Here are results for two compounds from ChEMBL document CHEMBL1149797, “Synthesis and in vitro antibacterial activities of novel oxazolidinones” (Eur J Med Chem, 2008).

≈ marks a conversion by molar mass, not a printed value.

A short description of series [1]: Cmax in Sprague-Dawley rat at 10 mg/kg, iv. On the set-up: dose 10 mg/kg, route intravenous. The format is ADME, organism-based. The note with it: in vivo. In short, it runs like this:
(§1)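 Male Sprague-Dawley rats, 8-10 weeks old, fasted 18 h, with food returned 4 h post-dose and water free. The compound was given as a clear solution in PEG-400/cremophore/ethanol/propylene glycol/saline via the tail vein at 10 mg/kg. Retro-orbital blood went into heparinized tubes at intervals, and plasma was spun and analysed immediately by HPLC against spiked rat-plasma calibrators. Cmax, tmax, AUC0-∞ and t1/2 were derived.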

The nature of series [2]: Cmax in Sprague-Dawley rat at 30 mg/kg, po. The format is ADME, organism-based. On the set-up: dose 30 mg/kg, route oral. The note with it: in vivo. Put shortly:
(§2)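 Male Sprague-Dawley rats, 8-10 weeks old, fasted 18 h, fed again 4 h after dosing, water ad libitum. Oral dose of 30 mg/kg as a homogeneous suspension in 0.5% w/v CMC in normal saline. Serial retro-orbital samples into heparinized tubes; plasma separated at ambient temperature and assayed at once by HPLC with calibrators in drug-free rat plasma. Cmax, tmax, AUC0-∞ and t1/2 calculated.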

Series [3] is described as follows: Half life in Sprague-Dawley rat at 10 mg/kg, iv. The format is ADME, organism-based. Further details: dose 10 mg/kg, route intravenous. The conditions noted are these: in vivo. Put shortly:
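The compound was given as a clear solution in PEG-400/cremophore/ethanol/propylene glycol/saline via the tail vein at 10 mg/kg. Retro-orbital blood went into heparinized tubes at intervals, and plasma was spun and analysed immediately by HPLC against spiked rat-plasma calibrators. Cmax, tmax, AUC0-∞ and t1/2 were derived.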

The nature of series [4]: Half life in Sprague-Dawley rat at 30 mg/kg, po. The note with it: in vivo. Further details: dose 30 mg/kg, route oral. The format is ADME, organism-based. Put shortly: as §2
The nature of series [5]: AUC in Sprague-Dawley rat at 10 mg/kg, iv. The format is ADME, organism-based. On the set-up: dose 10 mg/kg, route intravenous. The note with it: plasma. In short, it runs like this: as §1
A short description of series [6]: AUC in Sprague-Dawley rat at 30 mg/kg, po. The format is ADME, organism-based. Further details: dose 30 mg/kg, route oral. The conditions noted are these: plasma. In short, it runs like this: as §2
The next series deals with Streptococcus pyogenes. The series is described as follows: Antibacterial activity against Streptococcus pyogenes ATCC 14289 by broth microdilution technique. The format is functional. In short, it runs like this: (§3)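 Broth microdilution per CLSI (NCCLS) guidelines. Compounds were dissolved in DMSO with water added to give an 80% DMSO stock, then diluted 1:10 to working solutions in water or medium. They were tested at 0.125, 0.25, 0.5, 1, 2, 4, 8 and 16 (two-fold series) against the final inoculum. Each run included sterility controls and vehicle controls (plain medium; 4%, 2%, 1% DMSO). MIC was read as growth inhibition.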

In series [7] the test system is Staphylococcus epidermidis. In words: Antibacterial activity against Staphylococcus epidermidis ATCC 155 by broth microdilution technique. The format is functional. Put shortly: as §3
The test system of series [8] is Enterococcus faecalis. The series is described as follows: Antibacterial activity against Enterococcus faecalis ATCC 35550 by broth microdilution technique. The format is functional. In short, it runs like this: as §3
In general terms: Broth dilution looks for growth in wells or tubes with falling amounts of substance.

The subject of series [9] is Staphylococcus aureus. In words: Antibacterial activity against Staphylococcus aureus ATCC 25923 by broth microdilution technique. The format is functional. In short, it runs like this: as §3
Series [10] relates to Enterococcus faecalis. The series is described as follows: Antibacterial activity against multidrug-resistant Enterococcus faecalis ATCC 700802 by broth microdilution technique. The format is functional. Put shortly: (§4)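 Broth microdilution per NCCLS/CLSI. Compounds dissolved in DMSO with water added to give an 80% DMSO stock. Stock diluted 1:10 in 4-8% DMSO in water or medium to make the working solution. Tested at […]. Sterility controls run with each set. Inoculum viability controls included plain medium and 4%, 2% and 1% DMSO vehicle. MIC taken as growth inhibition.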

A further series concerns Enterococcus faecium. In words: Antibacterial activity against vancomycin-resistant Enterococcus faecium ATCC 700221 by broth microdilution technique. The format is functional. In short, it runs like this: as §4
Series [11] has as its system Staphylococcus aureus. In words: Antibacterial activity against Staphylococcus aureus ATCC 29213 by broth microdilution technique. The format is functional. In short, it runs like this: as §4
For series [12], the system named is Staphylococcus aureus. The series is described as follows: Antibacterial activity against Staphylococcus aureus ATCC 14154 by broth microdilution technique. The format is functional. In short, it runs like this:
as §4

Series [13] deals with Staphylococcus aureus. In words: Antibacterial activity against methicillin-resistant Staphylococcus aureus ATCC 700699 by broth microdilution technique. The format is functional. Put shortly:
as §4

Series [14] relates to Staphylococcus aureus. In words: Antibacterial activity against linezolid-resistant Staphylococcus aureus NRS 119 with G 2576T mutation by broth microdilution technique. The format is functional. Put shortly: as §4
In series [15] the test system is Staphylococcus aureus. In words: Antibacterial activity against linezolid-resistant Staphylococcus aureus NRS 120 with G 2576T mutation by broth microdilution technique. The format is functional. Put shortly:
as §4

In another series the test system is Streptococcus pneumoniae. In words: Antibacterial activity against multidrug-resistant Streptococcus pneumoniae ATCC 700904 by broth microdilution technique. The format is functional. In short, it runs like this:
as §4

Series [16] can be described thus: Tmax in Sprague-Dawley rat at 10 mg/kg, iv. The format is ADME, organism-based. Further details: dose 10 mg/kg, route intravenous. The conditions noted are these: in vivo. In short, it runs like this: as §1
A short description of series [17]: Tmax in Sprague-Dawley rat at 30 mg/kg, po. The format is ADME, organism-based. On the set-up: dose 30 mg/kg, route oral. The note with it: in vivo. In short, it runs like this:
as §2

The nature of series [18]: Bioavailability in Sprague-Dawley rat at 30 mg/kg, po. The conditions noted are these: in vivo.
The nature of series [19]: Tmax in Sprague-Dawley rat at 25 mg/kg, po. The format is ADME, organism-based. Further details: dose 25 mg/kg, route oral. The conditions noted are these: in vivo.
Another series deals with Bacillus pumilus. The series is described as follows: Antibacterial activity against Bacillus pumilus ATCC 14884 by broth microdilution technique. The format is functional. Put shortly:
as §3

A further series relates to Bacillus cereus. The series is described as follows: Antibacterial activity against Bacillus cereus ATCC 11778 by broth microdilution technique. The format is functional. Put shortly:
as §3

The term Cmax denotes the maximum level reached in the sampled fluid or tissue. As usually defined, the half-life is the time needed for the level to fall by half in the phase considered. A lower half-life goes with rapid decline. The AUC is concentration integrated over time. By MIC is commonly meant the least concentration at which growth counts as inhibited. The Tmax is the time from dosing to the highest level. For orientation: bioavailability means the share of a dose that reaches the circulation, judged against a reference dose that is usually intravenous. A low value points to poor availability. In the case of `CC(=O)NC[C@H]1CN(c2ccc([N+]3([O-])CCN(C(=O)/C=C/c4ccc([N+](=O)[O-])o4)CC3)c(F)c2)C(=O)O1`, the Cmax in [1] is 9180 ng/mL; in series [2], 1210 ng/mL. Also, the results for the half-life in [3] and in series [4] were 57 min and 58.2 min, respectively. Moreover, the AUC in [5] was determined as 1030 ng·h/mL; in series [6] it was 1870 ng·h/mL. The MIC came out at 0.12 µg/mL (≈ 0.232 µM) with Streptococcus pyogenes; 0.12 µg/mL (≈ 0.232 µM) in series [7]; 1 µg/mL (≈ 1.93 µM) in the series with Enterococcus faecalis [8]; 0.5 µg/mL (≈ 0.966 µM) in the series on Staphylococcus aureus [9]; 1 µg/mL (≈ 1.93 µM) against Enterococcus faecalis [10]; 0.5 µg/mL (≈ 0.966 µM) in the series on Enterococcus faecium. Further, the MIC with Staphylococcus aureus [11] amounted to 1 µg/mL (≈ 1.93 µM); in the series with Staphylococcus aureus [12] it was 1 µg/mL (≈ 1.93 µM); in the series with Staphylococcus aureus [13], 0.5 µg/mL (≈ 0.966 µM); in the series with Staphylococcus aureus [14] it was 2 µg/mL (≈ 3.86 µM); against Staphylococcus aureus [15] it was 2 µg/mL (≈ 3.86 µM); with Streptococcus pneumoniae, 0.25 µg/mL (≈ 0.483 µM). For the same compound, the Tmax was 0 h in series [16] and 10.2 min in series [17]. In [18], this compound had a bioavailability of 60%.
`CC(=O)NC[C@H]1CN(c2ccc(N3CCOCC3)c(F)c2)C(=O)O1` [LINEZOLID]: the Tmax in series [19] was determined as 18.6 min; in [16], 0 h. In addition, the minimal inhibitory concentration (MIC) against Bacillus pumilus turned out to be 0.5 µg/mL (≈ 1.48 µM); in the series on Bacillus cereus, 2 µg/mL (≈ 5.93 µM); in the series on Streptococcus pyogenes, 1 µg/mL (≈ 2.96 µM); in [7], 1 µg/mL (≈ 2.96 µM); against Enterococcus faecium, 1 µg/mL (≈ 2.96 µM); in the series with Staphylococcus aureus [12], 1 µg/mL (≈ 2.96 µM). Besides, the MIC against Staphylococcus aureus [13] was 1 µg/mL (≈ 2.96 µM); in the series with Staphylococcus aureus [14] it was over 16 µg/mL; in the series on Staphylococcus aureus [15], over 16 µg/mL; in the series on Streptococcus pneumoniae, 0.25 µg/mL (≈ 0.741 µM).
